Bioassay records as filed in PubChem.
RBBP9 inh – inhibitors of human serine hydrolase RBBP9; 0.2% of 220,000 active; inhibition, % at 7.94 µM; O75884; AID 1515; recombinant RBBP9, FP-Rh probe fluorescence polarization;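 active = inhibition above the campaign mean of all tested compounds plus 3 SD, cut at about 14% in these data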;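 also: plate controls were DMSO wells with RBBP9 for no effect and wells lacking RBBP9 protein for full effect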
Target sequence (O75884 whole entry, looked up): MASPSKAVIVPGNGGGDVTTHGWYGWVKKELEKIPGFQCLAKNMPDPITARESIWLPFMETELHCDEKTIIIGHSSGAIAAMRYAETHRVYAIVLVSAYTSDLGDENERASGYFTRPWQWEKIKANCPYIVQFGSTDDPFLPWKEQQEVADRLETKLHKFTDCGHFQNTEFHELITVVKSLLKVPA
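Assay system: recombinant human RBBP9; Reagent: Serine-hydrolase probe FP-Rh, 375 nM pre-mixing; Doses: 7.94 µM single dose, 0.794% DMSO; Incubation: 30 min then 45 min, 25 °C; Detection: fluorescence polarization (mP), excitation 525 nm, emission 598 nm; Evaluation: percent inhibition from mP, scaled between DMSO and no-protein wells.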
m-calpain inh – blocks pig calpain II enzyme activity; purified calpain II, fluorogenic peptide substrate, 30 min; inhibition, % at 16 µM; 0.37% of 220,000 active;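 active = inhibition above about 50%, limit read from the data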
Pf gamet viab – inhibitors of late stage P. falciparum gametocyte viability | P. falciparum stage V gametocytes, ATP luminescence, 24 h | inhibition, % at 10.9 µM | 0.065% of 150,000 active;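 active = inhibition above the mean plus 3 SD of compounds within the control limits, set per campaign, cut at about 38% in these data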;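 also: 0% = DMSO wells and 100% = medium only without gametocytes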
Wee1 degr inh – inhibitors of human Wee1 degradation. P30291. HeLa Luc-Wee1K328M stability, luciferase luminescence; 100% = proteasome inhibitor MG132 effect. reporter increase, % at 5 µM. 1.2% of 220,000 active;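 active = activation above the mean of all tested compounds plus 3 SD, set per screening run, cut at about 8.8% in these data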;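 also: cells exposed to compound for 20 h before luminescence read; 0% = DMSO alone and 100% = MG132 at 30 µM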
TNF death inh – blocks TNF-alpha induced death of Jurkat FADD-/- cells. Jurkat FADD-/- TNF necroptosis rescue, ATP luminescence, 24 h; 0 = TNF only, 100 = no-TNF cells. activation (protection from cell death), % at 10 µM. 0.068% of 220,000 active;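 active = activation, meaning protection from cell death, of at least 50% relative to plate controls; inactive = activation below 50%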;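 also: necroptosis triggered by 40 ng/mL TNF-alpha added together with compound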
zVAD death inh – blocks zVAD induced death of L929 cells; 0.38% of 220,000 active; L929 zVAD necroptosis rescue, ATP luminescence, 24 h; with zVAD 60 µM; viability rescue, % at 10 µM; AID 1377;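 active = activation, scaled between plate controls, above about 75%, limit read from the data; inactive = activation under that limit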;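 also: 0% = zVAD with DMSO and 100% = DMSO alone without zVAD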
RBBP9 inh conf – human RBBP9 inhibition, confirmation. shares compounds with RBBP9 inh. recombinant RBBP9, FP-Rh probe fluorescence polarization. inhibition, % at 7.94 µM. 36% of 410 active. AID 1537;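 active = inhibition above the hit cutoff derived for the primary screen, cut at about 15% in these data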;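 also: 0% = RBBP9 with DMSO and 100% = wells lacking RBBP9 protein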
* hit, by the source's call; . = no result given. This is a sample that favours compounds with a hit; in the whole collection about 2.1% have one here.

SMILES	RBBP9 inh	m-calpain inh	Pf gamet viab	Wee1 degr inh	TNF death inh	zVAD death inh	RBBP9 inh conf
O=C1c2cc([N+](=O)[O-])cc3cc([N+](=O)[O-])cc(c23)C(=O)N1c1ccccn1	15*	11	18	0	-2	65	10
Cc1ccc(SCC(=O)NC(=O)Nc2ccc3c(c2)OCCO3)c(C)c1	2	-3	-4	-1	2	0	.
NNC(=O)c1cc(-c2ccc(N)cc2)nc2ccc(Br)cc12	15*	12	-2	2	2	2	69*
CSc1nnc(CCCCCCCCc2nnc(SC)o2)o1	16*	12	11	-2	2	0	3
COc1cc(/C=C2/S/C(=N/S(=O)(=O)Cc3ccccc3)NC2=O)c([N+](=O)[O-])cc1OC	1	-51	9	1	0	1	.
CN(C)S(=O)(=O)c1cccc(NC(=S)Nc2cccc3cnccc23)c1	19*	16	.	-1	-16	1	7
Cn1ncc(Br)c1NC(=O)CSc1ccc(Cl)cc1	18*	0	0	8	-3	0	3
Cc1ccccc1N1CN(Cc2ccco2)CNC1=S	-6	1	3	-3	2	1	.
c1csc(C2Nc3cccc4cccc(c34)N2)c1	30*	-11	.	0	-12	0	45*
C=CCn1c(=O)c2c(C)c(C)sc2n2c(Nc3ccc(OC)cc3)nnc12	16*	-4	-8	-1	-1	-1	4
Cc1nc(-c2ccc(Cl)cc2)sc1C1(C)CC(c2ccc(C#N)cc2)=NO1 (stereo not drawn)	.	-20	.	.	2	0	.
CCn1c2ccccc2c2cc(N=C3SC(CC(=O)Nc4ccccc4OC)C(=O)N3C)ccc21 (stereo not drawn)	-5	-151	.	0	-5	0	.
Cc1cc(NC(=O)c2ccc3c(c2)OCO3)no1	6	18	.	-2	-1	0	.
CCOC(=O)c1ccccc1NC(=O)C1CCCO1 (stereo not drawn)	.	.	-13	.	.	.	.
CC(C)c1cc(Nc2cccc(O)c2)cc(C(C)C)c1O	16*	.	.	-2	-12	0	-8
O=C(Cn1c(C(=O)OCCO)cc2ccccc21)c1ccccc1	.	.	-21	.	.	.	.
Cc1cc(=O)n2[nH]c(=O)c(N=Nc3ccccc3)c2[nH]1	16*	-3	.	-2	-5	0	38*
COc1ccc(-c2cc3ccccc3[nH]2)cc1	17*	-11	-28	5	1	1	4
O=C(Nc1nc2ccsc2c(=O)s1)C1CCC1	1	-4	-12	-1	1	0	.
O=C(NNC(=O)c1c(F)cccc1F)c1ccccc1-n1cccc1	-9	-3	-5	-1	1	2	.
O=S(=O)(Nc1ncccn1)c1ccc(NC(=S)NCCc2ccccc2)cc1	-7	-23	-20	4	0	2	.
CC1CC(C)(C)NC(=S)N1CCC(=O)N1CCc2ccccc2C1 (stereo not drawn)	-3	2	11	1	0	0	.
O=C(Cc1cccs1)Nc1ccccc1NC(=O)Cc1cccs1	15*	17	.	2	0	-1	12
COc1ccc(S(N)(=O)=O)cc1C(N)=O	-2	14	-19	0	0	5	.
O=C(O)CN1CCN(Cc2ccccc2Cl)C1=O	16*	.	.	5	0	0	2
SMILES	RBBP9 inh	m-calpain inh	Pf gamet viab	Wee1 degr inh	TNF death inh	zVAD death inh	RBBP9 inh conf
Cc1cc(C)n2[nH]c(=O)c(N=Nc3ccccc3)c2n1	-1	-7	.	-1	-1	0	.
CC1=CCC2([N+](=O)[O-])CN(CC(=O)O)CC1([N+](=O)[O-])C2 (stereo not drawn)	-12	-9	17	-1	-1	0	.
O=[N+]([O-])c1ccc(Cl)c(C2Nc3cccc4cccc(c34)N2)c1	35*	6	-3	5	-5	0	37*
CC(=O)NC(=S)Nc1ccccc1N1CCN(C(=O)c2ccccc2)CC1	3	-23	4	-3	-1	-1	.
Oc1cc(-n2cccn2)c(O)cc1-n1cccn1	63*	-23	.	-4	-25	4	76*
CCN1CCN(C(=O)C2(NC(=O)Nc3ccccc3Cl)CCCCC2)CC1	16*	15	.	2	0	-1	2
CCOC(=O)c1c(C)oc2c(CC(=O)c3ccccc3)c(Cl)c(O)c(O)c12	16*	26	-9	3	1	1	13
O=[N+]([O-])c1ccccc1C1Nc2cccc3cccc(c23)N1	32*	-10	2	3	-13	1	27*
O=C(O)c1ccc(N/N=C/c2cn(Cc3ccccc3F)c3ccccc23)cc1	17*	47	-7	-2	0	3	11
CCOc1ccccc1Nc1cc(C)nc2ccc(C)cc12	.	.	-11	.	.	.	.
Cc1ccc2c(c1)C(c1ccncc1)=NNC(c1ccc(C(C)C)cc1)=N2	-8	6	.	-1	0	2	.
Oc1ccc(NC(=S)N=Nc2c(O)[nH]c3ccc(Br)cc23)cc1	53*	-97	-4	2	-8	5	22*
O=C(COC(=O)/C=C/c1cccs1)Nc1nc(-c2cccc(Br)c2)cs1	17*	-33	-22	2	3	0	27*
Cc1c(C(=O)/C=C/N(C)C)nnn1-c1ccc(Cl)c(Cl)c1	-4	16	9	3	1	0	.
CC(C(=O)NCCCn1ccnc1)(c1ccccc1)c1ccccc1	.	.	3	.	.	.	.
c1ccc2c(C3=NNC(=NC4CC4)SC3)c[nH]c2c1	3	27	.	4	2	1	.
CC(Sc1nc2nn(-c3ccccc3)c(=O)c-2c2n1CCCCC2)C(N)=O (stereo not drawn)	2	-32	30	1	-1	0	.
O=C1c2ccccc2C(=O)N1/N=C/c1ccc(O)c(O)c1O	20*	11	.	1	-6	-1	45*
Nc1nc(SCC(=O)N2CCCCCC2)[nH]c(=O)c1NC(=O)c1ccco1	15*	-11	.	1	0	1	64*
Cn1c(CSCc2ccccc2Cl)n[nH]c1=S	-6	34	-17	-2	0	10	.
Cc1ccc(NC(=S)NCCSc2ccc(Cl)cc2)cc1	-6	12	-8	-2	-4	1	.
COC(=O)c1ccccc1Nc1ccnc(Cl)n1	.	.	6	.	.	.	.
COc1ccc(N2CCN(C(CNS(=O)(=O)c3cc(F)ccc3F)c3cccnc3)CC2)cc1 (stereo not drawn)	3	27	.	-3	1	0	.
Cc1ccccc1N1C(=O)CC1(C#N)c1ccc(OCc2ccccc2)cc1 (stereo not drawn)	1	-5	-12	-3	8	1	.
